Values after ≈ are worked out from the molar mass of the structure shown. Active and inactive are the calls of the source. The calls are words filed in the database; no cut-off is given here.
How the values were obtained:
KM-20L2 = experiment: Cytotoxicity against human KM20L2 cells after 48 hrs by sulforhodamine B assay; assay type: functional; conditions: KM-20L2, 48 h
Procedure, shortened: (§1)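 Human tumor lines exposed to compound for 48 h, then fixed with trichloroacetic acid and stained with sulforhodamine B (NCI standard protocol); optical density read on a microplate reader. GI50 is the concentration giving a 50% reduction in net protein increase, calculated from optical density data.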

DU-145 = experiment: Cytotoxicity against human DU145 cells after 48 hrs by sulforhodamine B assay; assay type: functional; conditions: DU-145, 48 h; procedure, shortened: as §1
[1] = Inhibition of tubulin polymerization
Procedure, shortened: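 Turbidimetry at 350 nm. Compound at varying concentrations preincubated with 10 μM (1.0 mg/mL) purified tubulin, chilled on ice, then 0.4 mM GTP added and polymerization followed at 30 °C. Extent of polymerization at 20 min measured.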

[2] = Displacement of [3H]colchicine from tubulin
Procedure, shortened: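 [3H]colchicine binding with 1.0 μM tubulin, 5.0 μM [3H]colchicine and inhibitor at 1.0 μM.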

HUVEC [3] = experiment: Induction of microtubule damage in HUVEC at 1 uM after 30 mins; assay type: functional, cell-based; conditions: Homo sapiens
Procedure, shortened: (§2)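 Primary HUVECs from umbilical cords grown in M199 with 20% human serum, CD31-authenticated. About 3×10^4 cells on gelatin-coated coverslips, 24 h at 37 °C, then compound from DMSO for 30 min to 4 h, in duplicate. Cells methanol-fixed, stained with anti-α-tubulin and TRITC secondary plus Hoechst, imaged by confocal microscopy and scored for microtubule damage.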

HUVEC [4] = experiment: Induction of microtubule damage in HUVEC at 1 uM after 1 hr; assay type: functional, cell-based; conditions: Homo sapiens; procedure, shortened: as §2
HUVEC [5] = experiment: Induction of microtubule damage in HUVEC at 1 uM after 2 hrs; assay type: functional, cell-based; conditions: Homo sapiens; procedure, shortened: as §2
HUVEC [6] = experiment: Induction of microtubule damage in HUVEC at 1 uM after 4 hrs; assay type: functional, cell-based; conditions: Homo sapiens; procedure, shortened: as §2
HUVEC [7] = experiment: Induction of microtubule depolymerization in HUVEC at 10 uM after 30 mins; assay type: functional, cell-based; conditions: Homo sapiens; procedure, shortened: as §2
HUVEC [8] = experiment: Induction of microtubule depolymerization in HUVEC at 10 uM after 1 hr; assay type: functional, cell-based; conditions: Homo sapiens; procedure, shortened: as §2
HUVEC [9] = experiment: Induction of microtubule depolymerization in HUVEC at 10 uM after 2 hrs; assay type: functional, cell-based; conditions: Homo sapiens; procedure, shortened: as §2
HUVEC [10] = experiment: Induction of microtubule depolymerization in HUVEC at 10 uM after 4 hrs; assay type: functional, cell-based; conditions: Homo sapiens; procedure, shortened: as §2
[11] = Cytotoxicity against HUVEC; assay type: cell-based; conditions: human, HUVEC cells; read-out: ED50 (the source's name)
Procedure, shortened: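 Commercial HUVECs grown in EGM-2 medium. Growth measured by the sulforhodamine B assay: 48 h exposure, TCA fixation, SRB stain, optical density read. ED50 = concentration giving 50% inhibition, taken from plotted data.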

HUVEC [12] = experiment: Reduction of cord length in HUVEC at 0.01 ug/mL; assay type: functional, cell-based; conditions: Homo sapiens
Procedure, shortened: (§3)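 Matrigel cord formation (NCI DTP protocol). Commercial HUVECs in EGM-2; Matrigel polymerized 15 min at RT then 30 min at 37 °C; 100 μL of 2×10^5 cells/mL plus compound solution; 24 h incubation. Imaged by inverted microscope; cord length and junction number compared with untreated controls.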

HUVEC [13] = experiment: Reduction of cord length in HUVEC at 0.001 ug/mL; assay type: functional, cell-based; conditions: Homo sapiens; procedure, shortened: as §3
HUVEC [14] = experiment: Reduction of junction numbers in HUVEC at 0.01 ug/mL; assay type: functional, cell-based; conditions: Homo sapiens; procedure, shortened: as §3
HUVEC [15] = experiment: Reduction of junction numbers in HUVEC at 0.001 ug/mL; assay type: functional, cell-based; conditions: Homo sapiens; procedure, shortened: as §3
Cryptococcus neoformans = experiment: Antimicrobial activity against Cryptococcus neoformans ATCC 90112 after 72 hrs by broth microdilution assay; assay type: functional; conditions: ATCC 90112, 72 h
Procedure, shortened: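 Yeast NCCLS broth microdilution (M27-A). Inoculum 0.5 to 2.5×10^3 CFU/mL; 2-fold dilutions in 0.165 M MOPS-buffered RPMI 1640, pH 7.0; compound from DMSO, DMSO-only turbidity control; 35 °C without agitation; read at 72 h (Cryptococcus). MIC = lowest concentration giving no visible growth.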

Streptococcus pneumoniae = experiment: Antimicrobial activity against Streptococcus pneumoniae ATCC 6303 after 24 hrs by broth microdilution assay; assay type: functional; conditions: ATCC 6303, 24 h
Procedure, shortened: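 Streptococcus tested by NCCLS broth microdilution in cation-adjusted MHII broth with 3% lysed horse blood. Final inoculum about 5×10^5 CFU/mL; 2-fold compound dilutions from DMSO; DMSO turbidity control; 35 °C without agitation, 24 h. MIC = lowest concentration with no visible growth.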

Micrococcus luteus = experiment: Antimicrobial activity against Micrococcus luteus Presque Isle 456 after 24 hrs by broth microdilution assay; assay type: functional
Procedure, shortened: (§4)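 NCCLS bacterial broth microdilution (M7-A5). Overnight colonies diluted to about 5×10^5 CFU/mL final; 2-fold compound dilutions (DMSO stock) in cation-adjusted Mueller Hinton II broth; DMSO turbidity control; 35 °C without agitation, 24 h. MIC = lowest concentration with optically clear wells.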

Neisseria gonorrhoeae = experiment: Antimicrobial activity against Neisseria gonorrhoeae ATCC 49226 after 24 hrs by broth microdilution assay; assay type: functional; conditions: ATCC 49226, 24 h
Procedure, shortened: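 Neisseria tested by NCCLS broth microdilution in gonococcal typing broth. Final inoculum about 5×10^5 CFU/mL; 2-fold compound dilutions from DMSO; DMSO turbidity control; 37 °C with 5% CO₂ without agitation, 24 h. MIC = lowest concentration with no visible growth.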

Candida albicans = experiment: Antimicrobial activity against Candida albicans ATCC 90028 at 64 ug/mL after 48 hrs by broth microdilution assay; assay type: functional, organism-based
Procedure, shortened: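 Yeast NCCLS broth microdilution (M27-A). Inoculum 0.5 to 2.5×10^3 CFU/mL; 2-fold dilutions in 0.165 M MOPS-buffered RPMI 1640, pH 7.0; compound from DMSO, DMSO-only turbidity control; 35 °C without agitation; read at 48 h (Candida). MIC = lowest concentration giving no visible growth.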

Staphylococcus aureus = experiment: Antimicrobial activity against Staphylococcus aureus ATCC 29213 at 64 ug/mL after 24 hrs by broth microdilution assay; assay type: functional, organism-based; procedure, shortened: as §4
Enterococcus faecalis = experiment: Antimicrobial activity against Enterococcus faecalis ATCC 29212 at 64 ug/mL after 24 hrs by broth microdilution assay; assay type: functional, organism-based; procedure, shortened: as §4
Escherichia coli = experiment: Antimicrobial activity against Escherichia coli ATCC 25922 at 64 ug/mL after 24 hrs by broth microdilution assay; assay type: functional, organism-based; procedure, shortened: as §4
Enterobacter cloacae = experiment: Antimicrobial activity against Enterobacter cloacae ATCC 13047 at 64 ug/mL after 24 hrs by broth microdilution assay; assay type: functional, organism-based; procedure, shortened: as §4
[16] = test system: Stenotrophomonas maltophilia; experiment: Antimicrobial activity against Stenotrophomonas maltophilia ATCC 13637 at 64 ug/mL after 24 hrs by broth microdilution assay; assay type: functional, organism-based; procedure, shortened: as §4
NCI-H460 = experiment: Cytotoxicity against human NCI-H460 cells after 48 hrs by sulforhodamine B assay; assay type: functional; conditions: NCI-H460, 48 h; procedure, shortened: as §1
BXPC-3 = experiment: Cytotoxicity against human BxPC3 cells after 48 hrs by sulforhodamine B assay; assay type: functional; conditions: BXPC-3, 48 h; procedure, shortened: as §1
MCF7 = experiment: Cytotoxicity against human MCF7 cells after 48 hrs by sulforhodamine B assay; assay type: functional; conditions: MCF7, 48 h; procedure, shortened: as §1
SF-268 = experiment: Cytotoxicity against human SF268 cells after 48 hrs by sulforhodamine B assay; assay type: functional; conditions: SF-268, 48 h; procedure, shortened: as §1
P388 = experiment: Cytotoxicity against mouse P388 cells after 48 hrs by Coulter particle counting; conditions: P388, 48 h, read-out: ED50 (the source's name)

**Q.** With `COc1ccc(/C=C\c2cc(F)c(OC)c(OC)c2)cc1O` [FLUORCOMBSTATIN] as the molecule, how does the GI50 (KM-20L2) read?
**A.** > 1 µg/mL

**Q.** What about the GI50 (DU-145) of the same molecule?
**A.** 0.0019 µg/mL (≈ 0.00624 µM)

**Q.** What about the IC50 [1] of the same molecule?
**A.** 1500 nM

**Q.** What about the Activity [2] of the same molecule?
**A.** 75%

**Q.** What about the Activity (HUVEC [3]) of the same molecule?
**A.** Active

**Q.** And the Activity (HUVEC [4])?
**A.** Active

**Q.** And the Activity (HUVEC [5])?
**A.** Active

**Q.** And the Activity (HUVEC [6])?
**A.** Active

**Q.** And the Activity (HUVEC [7])?
**A.** Active

**Q.** What about the Activity (HUVEC [8]) of the same molecule?
**A.** Active

**Q.** And the Activity (HUVEC [9])?
**A.** Active

**Q.** What about the Activity (HUVEC [10]) of the same molecule?
**A.** Active

**Q.** And the CC50 [11]?
**A.** 0.00025 µg/mL (≈ 0.000822 µM)

**Q.** And the Activity (HUVEC [12])?
**A.** Active

**Q.** And the Activity (HUVEC [13])?
**A.** Active

**Q.** And the Activity (HUVEC [14])?
**A.** Active

**Q.** And the Activity (HUVEC [15])?
**A.** Active

**Q.** And the MIC (Cryptococcus neoformans)?
**A.** 64 µg/mL (≈ 210 µM)

**Q.** And the MIC (Streptococcus pneumoniae)?
**A.** 64 µg/mL (≈ 210 µM)

**Q.** And the MIC (Micrococcus luteus)?
**A.** 32 µg/mL (≈ 105 µM)

**Q.** What about the MIC (Neisseria gonorrhoeae) of the same molecule?
**A.** 32 µg/mL (≈ 105 µM)

**Q.** What about the Activity (Candida albicans) of the same molecule?
**A.** inactive

**Q.** And the Activity (Staphylococcus aureus)?
**A.** inactive

**Q.** And the Activity (Enterococcus faecalis)?
**A.** inactive

**Q.** And the Activity (Escherichia coli)?
**A.** inactive

**Q.** And the Activity (Enterobacter cloacae)?
**A.** inactive

**Q.** And the Activity [16]?
**A.** inactive

**Q.** What about the GI50 (NCI-H460) of the same molecule?
**A.** < 0.0032 µg/mL

**Q.** What about the GI50 (BXPC-3) of the same molecule?
**A.** 0.745 µg/mL (≈ 2.45 µM)

**Q.** What about the GI50 (MCF7) of the same molecule?
**A.** < 0.0027 µg/mL

**Q.** And the GI50 (SF-268)?
**A.** < 0.0016 µg/mL

**Q.** What about the EC50 (P388) of the same molecule?
**A.** < 0.002 µg/mL

— ChEMBL document CHEMBL1151261, “Antineoplastic agents. 509: synthesis of fluorcombstatin phosphate and related 3-halostilbenes(1)” (J Nat Prod, 2005)
